In ChEMBL document CHEMBL1158679, “Synthetic analogues of irlbacholine: a novel antifungal plant metabolite isolated from Irlbachia alata” (1999) one finds MIC data, which are given here for 22 compounds.

Each structure is given as a SMILES string. In brackets after ≈: the same amount, converted by molar mass.

Common to all, as to assay type: functional
Assay [1] has as its system Candida albicans. As to the kind of experiment: Antifungal activity against Candida albicans ATCC 10259 by standard microdilution method. The method in brief:
(§1)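 Minimum inhibitory concentration measured by standard broth microdilution in 96-well microplates against the named yeast strain.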
(In general: Dilution methods test growth across graded concentrations, often in twofold steps.)

Assay [2] relates to Cryptococcus neoformans. As to the kind of experiment: Antifungal activity against Cryptococcus neoformans ATCC 36556 by standard microdilution method. The method in brief: as §1
For assay [3], the system named is Candida albicans. As to the kind of experiment: Antifungal activity against Candida albicans B311 by standard microdilution method. The method in brief: as §1
Assay [4] concerns Candida albicans. As to the kind of experiment: Antifungal activity against Candida albicans 572-27 by standard microdilution method. Put shortly:
as §1

Assay [5] relates to Cryptococcus neoformans. As to the kind of experiment: Antifungal activity against Cryptococcus neoformans 96-69 by standard microdilution method.
Another assay has as its system Aspergillus fumigatus. As to the kind of experiment: Antifungal activity against Aspergillus fumigatus ATCC 13073 by standard microdilution method. The method in brief: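 MIC read from a 96-well microplate broth microdilution run by the standard method, with Sabouraud dextrose broth as the medium for A. fumigatus ATCC 13073.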

Broadly, the MIC is the smallest concentration in the dilution series that meets the test's criterion for growth inhibition.

As for `O=P(O)(OCCBr)OCCCCCCCCCCCCCCCCOP(=O)(O)OCCBr`, the minimal inhibitory concentration (MIC) was 62.5 µg/mL (≈ 98.8 µM) against Candida albicans [1]; 62.5 µg/mL (≈ 98.8 µM) against Cryptococcus neoformans [2]; 125 µg/mL (≈ 198 µM) with Candida albicans [3]; 125 µg/mL (≈ 198 µM) against Candida albicans [4]; 125 µg/mL (≈ 198 µM) against Cryptococcus neoformans [5].

On to `O=P(O)(OCCBr)OCCCCCCCCCCCCCCCCCCCCCCOP(=O)(O)OCCBr`, for which the minimum inhibitory concentration (MIC) was over 500 µg/mL with Candida albicans [1], 500 µg/mL (≈ 698 µM) in the assay on Cryptococcus neoformans [2], over 500 µg/mL with Candida albicans [4] and 500 µg/mL (≈ 698 µM) with Cryptococcus neoformans [5].

Consider `O=P(OCCCCCCCCCCCCCCCCCCCCCCOP(=O)(Oc1ccccc1)Oc1ccccc1)(Oc1ccccc1)Oc1ccccc1`, for which the minimal inhibitory concentration (MIC) against Candida albicans [1] is 125 µg/mL (≈ 155 µM); against Cryptococcus neoformans [2] it was 125 µg/mL (≈ 155 µM); with Aspergillus fumigatus, over 500 µg/mL; with Candida albicans [3], 250 µg/mL (≈ 310 µM); against Candida albicans [4], 250 µg/mL (≈ 310 µM); with Cryptococcus neoformans [5], 125 µg/mL (≈ 155 µM).

`OCCCCCCCCCCCCCCCCO`: the minimal inhibitory concentration (MIC) was 125 µg/mL (≈ 484 µM) against Candida albicans [1]; 62.5 µg/mL (≈ 242 µM) with Cryptococcus neoformans [2]; over 500 µg/mL with Aspergillus fumigatus; 250 µg/mL (≈ 967 µM) against Candida albicans [3]; 250 µg/mL (≈ 967 µM) in the assay on Candida albicans [4]; 62.5 µg/mL (≈ 242 µM) against Cryptococcus neoformans [5].

On to `C[N+](C)(C)CCOP(=O)([O-])OCCCCCCCCCCCCCCCCCCCCCCOP(=O)([O-])OCC[N+](C)(C)C.Cl`, for which the MIC against Candida albicans [1] is 1.25 µg/mL; against Cryptococcus neoformans [2] it was 0.04 µg/mL; in the assay with Aspergillus fumigatus it was 0.08 µg/mL; against Candida albicans [3], 0.5 µg/mL; in the assay with Candida albicans [4], 0.5 µg/mL; with Cryptococcus neoformans [5] it was 0.5 µg/mL.

As to `C[N+](C)(C)CCOP(=O)([O-])OCCCCCCCCCCCCOP(=O)([O-])OCC[N+](C)(C)C`, the MIC with Candida albicans [1] stood at 500 µg/mL (≈ 939 µM); against Cryptococcus neoformans [2], 250 µg/mL (≈ 469 µM); in the assay with Candida albicans [3] it was 500 µg/mL (≈ 939 µM); with Candida albicans [4], 500 µg/mL (≈ 939 µM); with Cryptococcus neoformans [5], 250 µg/mL (≈ 469 µM).

As for `C[N+](C)(C)CCOP(=O)([O-])OCCCCCCCCCCCCCCOP(=O)([O-])OCC[N+](C)(C)C`, the MIC in the assay with Candida albicans [1], with Cryptococcus neoformans [2], with Candida albicans [3], against Candida albicans [4] and in the assay on Cryptococcus neoformans [5] was 250 µg/mL (≈ 446 µM) in each case.

In the case of `OCCCCCCCCCCCCCCCCCCCCCCO`, the minimal inhibitory concentration (MIC) against Candida albicans [1], against Cryptococcus neoformans [2], in the assay on Aspergillus fumigatus, against Candida albicans [3], against Candida albicans [4] and in the assay with Cryptococcus neoformans [5] was over 500 µg/mL throughout.

For the compound `C[N+](C)(C)CCOP(=O)([O-])OCCCCCCCCCCCCCCCCCCOP(=O)([O-])OCC[N+](C)(C)C`, the MIC in the assay on Candida albicans [1] was over 500 µg/mL; against Cryptococcus neoformans [2], 500 µg/mL (≈ 811 µM); in the assay with Candida albicans [4] it was over 500 µg/mL; against Cryptococcus neoformans [5] it was over 500 µg/mL.

Consider `C[N+](C)(C)CCOP(=O)([O-])OCCCCCCCCCCCCCCCCOP(=O)([O-])OCC[N+](C)(C)C`, for which the MIC stood at 125 µg/mL (≈ 212 µM) in the assay on Candida albicans [1]; 125 µg/mL (≈ 212 µM) with Cryptococcus neoformans [2]; 25 µg/mL (≈ 42.5 µM) with Aspergillus fumigatus; 250 µg/mL (≈ 425 µM) in the assay with Candida albicans [3]; 125 µg/mL (≈ 212 µM) in the assay on Candida albicans [4]; 125 µg/mL (≈ 212 µM) in the assay on Cryptococcus neoformans [5].

Consider `O=P(OCCCCCCCCCCCCCCCCOP(=O)(Oc1ccccc1)Oc1ccccc1)(Oc1ccccc1)Oc1ccccc1`, for which the MIC with Candida albicans [1] is 125 µg/mL (≈ 173 µM); against Cryptococcus neoformans [2], 62.5 µg/mL (≈ 86.5 µM); against Aspergillus fumigatus, over 500 µg/mL; in the assay with Candida albicans [3], 250 µg/mL (≈ 346 µM); with Candida albicans [4], 250 µg/mL (≈ 346 µM); against Cryptococcus neoformans [5] it was 125 µg/mL (≈ 173 µM).

In the case of `C[N+](C)(C)CCOP(=O)([O-])OCCCCCCCCCCCCCCCCCCCCOP(=O)([O-])OCC[N+](C)(C)C`, the MIC against Candida albicans [1] is over 500 µg/mL; in the assay on Cryptococcus neoformans [2], 15.6 µg/mL (≈ 24.2 µM); against Candida albicans [4], over 500 µg/mL; in the assay on Cryptococcus neoformans [5], 15.6 µg/mL (≈ 24.2 µM).

Take `C[N+](C)(C)CCOP(=O)([O-])OCCCCCCCCCCCCCCCCCCCCCCCCOP(=O)([O-])OCC[N+](C)(C)C`: the MIC worked out at 31.2 µg/mL (≈ 44.5 µM) with Candida albicans [1]; 3.9 µg/mL (≈ 5.56 µM) against Cryptococcus neoformans [2]; 62.5 µg/mL (≈ 89.2 µM) against Candida albicans [3]; 62.5 µg/mL (≈ 89.2 µM) against Candida albicans [4]; 7.8 µg/mL (≈ 11.1 µM) in the assay with Cryptococcus neoformans [5].

Consider `C[N+](C)(C)CCOP(=O)([O-])OCCCCCCCCCCCCCCCCCCCCCCOP(=O)([O-])OCC[N+](C)(C)C`, for which the minimum inhibitory concentration (MIC) in the assay on Candida albicans [1] amounted to 1.25 µg/mL (≈ 1.86 µM); against Cryptococcus neoformans [2], 0.04 µg/mL (≈ 0.0594 µM); against Aspergillus fumigatus it was 0.08 µg/mL (≈ 0.119 µM); in the assay with Candida albicans [3] it was 1 µg/mL (≈ 1.49 µM); in the assay on Candida albicans [4] it was 1 µg/mL (≈ 1.49 µM); with Cryptococcus neoformans [5] it was 0.5 µg/mL (≈ 0.743 µM).

With `O=P(O)(O)OCCCCCCCCCCCCCCCCOP(=O)(O)O`, the minimal inhibitory concentration (MIC) in the assay with Candida albicans [1] is 125 µg/mL (≈ 299 µM); against Cryptococcus neoformans [2], 62.5 µg/mL (≈ 149 µM); against Aspergillus fumigatus, over 500 µg/mL; in the assay on Candida albicans [3] it was 250 µg/mL (≈ 598 µM); with Candida albicans [4], 250 µg/mL (≈ 598 µM); in the assay with Cryptococcus neoformans [5] it was 125 µg/mL (≈ 299 µM).

Take `O=P(O)(O)OCCCCCCCCCCCCCCCCCCCCCCOP(=O)(O)O`: the minimum inhibitory concentration (MIC) against Candida albicans [1] is 250 µg/mL (≈ 497 µM); in the assay with Cryptococcus neoformans [2], 62.5 µg/mL (≈ 124 µM); against Aspergillus fumigatus, over 500 µg/mL; with Candida albicans [3], 250 µg/mL (≈ 497 µM); with Candida albicans [4], 250 µg/mL (≈ 497 µM); against Cryptococcus neoformans [5], 125 µg/mL (≈ 249 µM).

As for `CCCCCCCCCCCCCCCCCCCCCCOP(=O)(O)OCC[N+](C)(C)C.[Cl-]`, the MIC in the assay on Candida albicans [1] was determined as 500 µg/mL; in the assay on Cryptococcus neoformans [2], 250 µg/mL; against Candida albicans [3], 500 µg/mL; against Candida albicans [4] it was 500 µg/mL; against Cryptococcus neoformans [5] it was 500 µg/mL.

For the compound `C[N+](C)(C)CCOP(=O)(O)OCCCCCCCCCCCCCCCl.[Cl-]`, the minimum inhibitory concentration (MIC) stood at 7.8 µg/mL in the assay with Candida albicans [1]; 1 µg/mL in the assay with Cryptococcus neoformans [2]; 7.8 µg/mL in the assay with Candida albicans [3]; 3.9 µg/mL with Candida albicans [4]; 0.5 µg/mL in the assay on Cryptococcus neoformans [5].

In the case of `C[N+](C)(C)CCOP(=O)(O)OCCCCCCCCCCCCCCCCCl.[Cl-]`, the minimal inhibitory concentration (MIC) in the assay with Candida albicans [1] is 0.5 µg/mL; against Cryptococcus neoformans [2] it was 0.5 µg/mL; against Aspergillus fumigatus, 3.1 µg/mL; against Candida albicans [3], 1 µg/mL; with Candida albicans [4] it was 1 µg/mL; with Cryptococcus neoformans [5] it was 0.5 µg/mL.

For the compound `CCCCCCCCCCCCCCCCOP(=O)(O)OCC[N+](C)(C)C.[Cl-]`, the MIC in the assay on Candida albicans [1] was found to be 0.5 µg/mL; in the assay on Cryptococcus neoformans [2], 0.5 µg/mL; against Candida albicans [3], 1 µg/mL; with Candida albicans [4], 1 µg/mL; against Cryptococcus neoformans [5], 0.5 µg/mL.

Regarding `CCCCCCCCCCCCCCCCO` [CETYL ALCOHOL], the MIC was 125 µg/mL (≈ 516 µM) against Candida albicans [1]; 62.5 µg/mL (≈ 258 µM) with Cryptococcus neoformans [2]; over 500 µg/mL in the assay on Aspergillus fumigatus; 250 µg/mL (≈ 1030 µM) against Candida albicans [3]; 250 µg/mL (≈ 1030 µM) in the assay with Candida albicans [4]; 125 µg/mL (≈ 516 µM) in the assay on Cryptococcus neoformans [5].

For the compound `CCCCCCCCCCCCCCCCOP(=O)(O)O` [HEXADECYL DIHYDROGEN PHOSPHATE], the MIC against Candida albicans [1] is 250 µg/mL; against Cryptococcus neoformans [2] it was 62.5 µg/mL; against Aspergillus fumigatus it was over 500 µg/mL; in the assay on Candida albicans [3], 250 µg/mL; against Candida albicans [4], 125 µg/mL; in the assay with Cryptococcus neoformans [5], 62.5 µg/mL.
